Measured values as given in publication PMC12461553 (RSC Advances, 2025).

What was measured:
[1] = tested on: BCL-2 and Survivin expression in MDA-MB-231 cells; experiment: Gene expression analysis by RT-qPCR; format: cell-based, human
How it was run: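 Cells were treated 48 h with varying test compound concentrations, then total RNA was extracted and checked spectrophotometrically. 2 μg RNA was reverse-transcribed to cDNA. BCL2 and Survivin transcripts were measured by RT-qPCR and quantified by the 2−ΔΔCt method against β2-microglobulin as reference gene.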

[2] = tested on: 4T1 cells; experiment: Cell cycle analysis; format: cell-based, murine; conditions: 4T1, 6 μM
How it was run: (§1)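 Cells were seeded at 1 × 10^5 per well and attached 24 h, then exposed to test compound for 24 h. Doxorubicin (0.5 μM) and untreated controls were run alongside. Cells were harvested, washed with PBS and stained with PI/RNase solution for DNA content. Flow cytometry gave G1, S and G2/M fractions from fluorescence intensity using predefined gates.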

[3] = tested on: MCF-7 cells; experiment: SRB cytotoxicity assay, MCF-7; format: cell-based, human
[4] = tested on: BEAS-2B lung cells; experiment: SRB cytotoxicity assay, BEAS-2B normal cells; format: cell-based; conditions: Homo sapiens, read-out: IC50 value, BEAS-2B lung cells
How it was run: (§2)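 Dose–response SRB assay: cells at 3000 per well were attached 24 h, then treated 48 h with test compound at 0.39–25 μM. They were TCA-fixed and stained with 0.057% SRB. Bound dye was dissolved in Tris base pH 10.5 and read at 510 nm. IC50 was fitted by non-linear regression.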

[5] = tested on: 4T1 cells; experiment: Annexin V-FITC/PI apoptosis assay, 4T1; format: cell-based, murine
How it was run: (§3)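 Cells were seeded at 1 × 10^5 per well and allowed to adhere 24 h, then treated 24 h with test compound (2, 4, 6 μM) alongside untreated controls. They were harvested, washed in PBS and stained with annexin V-FITC plus PI in binding buffer, 20 min, dark, room temperature. Flow cytometry gave percentages of viable, early apoptotic, late apoptotic and necrotic cells.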

[6] = tested on: MDA-MB-231 cells; experiment: SRB cytotoxicity assay, MDA-MB-231; format: cell-based, human
[7] = tested on: HEK-293 kidney cells; experiment: SRB cytotoxicity assay, HEK-293 normal cells; format: cell-based; conditions: Homo sapiens, HEK293, read-out: IC50 value, HEK-293 kidney cells
How it was run: as §2

[8] = tested on: MDA-MB-231 cells; experiment: Cell cycle analysis; format: cell-based, human; conditions: MDA-MB-231, 4 μM
How it was run: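 Cells were treated with test compound at 0.5, 1, 2 and 4 μM beside untreated controls. They were stained with propidium iodide and analysed by flow cytometry to give the percentages of cells in G1, S and G2/M phases.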

[9] = tested on: MDA-MB-231 cells; experiment: 3D spheroid; format: cell-based, human; conditions: 8 days
How it was run: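 Single-cell suspensions in 1.5% methylcellulose/DMEM with 20% FBS were seeded at 1 × 10^5 cells per well over a 1% agarose–DMEM base for non-adherent growth. Cells were treated with test compound (0.5, 1, 2 μM) or doxorubicin and incubated 8 days. Spheres (≥20 cells) were imaged by fluorescence microscopy and counted per microscopic field.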

[10] = tested on: MCF-7 cells; experiment: Annexin V-FITC/PI apoptosis assay, MCF-7; format: cell-based, human
How it was run: as §3

[11] = tested on: 4T1 cells; experiment: SRB cytotoxicity assay, 4T1; format: cell-based, murine
How it was run: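 Single-dose screen: cells in DMEM/10% FBS at 37 °C, 5% CO2, seeded at 3000 per well, attached 24 h, then exposed to test compound at 25 μM final for 48 h. Fixed in cold 10% TCA, 1 h, 4 °C; stained 0.057% SRB, 30 min, dark, room temperature; rinsed with 1% acetic acid; dye solubilised in Tris base pH 10.5; absorbance 510 nm; percent cell death.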

[12] = tested on: MCF-7 cells; experiment: Cell cycle analysis; format: cell-based, human; conditions: MCF-7, 6 μM
How it was run: as §1

Question: For `Cc1ccc(C(=O)c2c(-c3ccccc3)n(Cc3ccccc3)c(=O)c3c2c2ccccc2n3C)cc1` [9c, 2-Benzyl-9-methyl-4-(4-methylbenzoyl)-3-phenyl-2,9-dihydro-1H-pyrido[3,4-b]indol-1-one], which “Expression of BCL-2” value [1] is on record?
Answer: significantly downregulated

Question: What about the “Expression of Survivin” value [1] of the same compound?
Answer: significantly downregulated

Question: What about the G1 phase population [2] of the same compound?
Answer: 50.1%

Question: What about the G2/M population [2] of the same compound?
Answer: 41.1%

Question: What about the cytotoxicity at 25 µM ([3]; Homo sapiens, MCF7, 48 h, read-out: Average cell death (%) MCF-7) of the same compound?
Answer: 75.14 ± 0.02%

Question: What about the IC50 ([3]; Homo sapiens, MCF7, 48 h, read-out: IC50 value, MCF-7) of the same compound?
Answer: 4.34 ± 0.31 µM

Question: What about the “Average cell death (%) MCF-7” value ([3]; at 25 μM, 48 h, SRB assay) of the same compound?
Answer: 75.14 ±4.02%

Question: And the IC50 [4]?
Answer: 7.18 ± 0.32 µM

Question: What about the Early apoptosis ([5]; 4T1, 2 μM) of the same compound?
Answer: 13.5%

Question: And the Total apoptosis ([5]; 4T1, 2 μM)?
Answer: 16.5%

Question: What about the Early apoptosis ([5]; 4T1, 4 μM) of the same compound?
Answer: 19.2%

Question: And the Total apoptosis ([5]; 4T1, 4 μM)?
Answer: 23.5%

Question: And the Early apoptosis ([5]; 4T1, 6 μM)?
Answer: 22%

Question: What about the Total apoptosis ([5]; 4T1, 6 μM) of the same compound?
Answer: 27.2%

Question: What about the cytotoxicity at 25 µM ([6]; Homo sapiens, MDA-MB-231, 48 h, read-out: Average cell death (%) MDA-MB-231) of the same compound?
Answer: 94.7 ± 1.1%

Question: What about the IC50 ([6]; Homo sapiens, MDA-MB-231, 48 h, read-out: IC50 value, MDA-MB-231) of the same compound?
Answer: 0.77 ± 0.03 µM

Question: And the “Selectivity for MDA-MB-231 breast cancer cells” value ([6]; MDA-MB-231 over normal HEK-293 kidney and BEAS-2B lung cells)?
Answer: ~10 fold

Question: What about the IC50 [7] of the same compound?
Answer: 7.96 ± 0.04 µM

Question: What about the G1 phase population [8] of the same compound?
Answer: 46.9%

Question: And the G2/M population [8]?
Answer: 41.9%

Question: And the Number of spheres ([9]; MDA-MB-231, 0.5, 1, and 2 μM)?
Answer: reduced the number of spheres in a dose-dependent manner

Question: And the Sphere formation ([9]; MDA-MB-231, methylcellulose)?
Answer: completely abrogated sphere formation

Question: And the Early apoptosis ([10]; MCF-7, 2 μM)?
Answer: 7.2%

Question: And the “Total apoptotic population (early + late)” value (shortened to “Total apoptotic population”) ([10]; MCF-7, 2 μM)?
Answer: 11.3%

Question: And the Early apoptosis ([10]; MCF-7, 4 μM)?
Answer: 8.05%

Question: What about the “Total apoptotic population” value ([10]; MCF-7, 4 μM) of the same compound?
Answer: 14.1%

Question: What about the Early apoptosis ([10]; MCF-7, 6 μM) of the same compound?
Answer: 9.9%

Question: And the “Total apoptotic population” value ([10]; MCF-7, 6 μM)?
Answer: 16.5%

Question: And the cytotoxicity at 25 µM ([11]; Mus musculus, 4T1, 48 h, read-out: Average cell death (%) 4T1)?
Answer: 72.34 ± 0.04%

Question: And the IC50 ([11]; Mus musculus, 4T1, 48 h, read-out: IC50 value, 4T1)?
Answer: 3.71 ± 0.39 µM

Question: What about the “Average cell death (%) 4T1” value ([11]; at 25 μM, 48 h, SRB assay) of the same compound?
Answer: 72.34 ±4.04%

Question: And the G1 phase population [12]?
Answer: 85.6%
